# Columns and labels:
# [1] = species: Rattus norvegicus; assay: Effect on [3H]sradipine binding to rat heart.
# Summary of the method: (§1)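 Sprague Dawley rat ventricle microsomes were prepared in 50 mM Tris with PMSF (pH 7.4), with a final 100 000g spin. Membranes (0.3 mg protein/mL) were preincubated 5 min with compound (10⁻⁶–10⁻¹¹ M), then given 0.2 nM [³H]-(+)-methylisradipine with 0.5 mM CaCl₂ for 60 min at room temperature. Filter-bound label was counted. Nonspecific binding was taken from 1 μM isradipine. Experiments were repeated 2–3 times in triplicate, with LIGAND analysis.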
# [2] = species: Cavia porcellus; assay: Effect on [3H]sradipine binding to guinea pig ileum.
# Summary of the method: (§2)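 Guinea pig ileal longitudinal-muscle microsomes were prepared in 50 mM Tris with PMSF (pH 7.0) and spun down at 45 000g. Membranes (0.3 mg protein/mL) were preincubated 5 min with compound (10⁻⁶–10⁻¹¹ M), then incubated 60 min at room temperature with 0.2 nM [³H]-(+)-methylisradipine and 0.5 mM CaCl₂. Samples were filtered and counted. Nonspecific binding was set with 1 μM isradipine. Runs were 2–3 times in triplicate, analysed with LIGAND.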
# [3] = Concentration displacing [3H]sradipine binding to rat heart.; summary of the method: as §1
# [4] = Concentration displacing [3H]-sradipine binding to rat brain; type: tissue-based
# Summary of the method: (§3)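 Whole Sprague Dawley rat brain was homogenized in 25 mM HEPES/NaOH with 0.32 M sucrose and 0.1 mM PMSF (pH 7.4), and pellets were collected by centrifugation. Microsomes (0.3 mg protein/mL) received compound (10⁻⁶–10⁻¹¹ M) for a 5-min preincubation. Then 0.2 nM [³H]-(+)-methylisradipine was added with 0.5 mM CaCl₂, for 60 min at room temperature, followed by filtration and scintillation counting. Nonspecific binding was defined with 1 μM isradipine. Runs were 2–3 times in triplicate, fitted with LIGAND.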
# [5] = species: Cavia porcellus; assay: Concentration displacing [3H]-sradipine binding to guinea pig ileum.; summary of the method: as §2
# [6] = species: Rattus norvegicus; assay: Effect on [3H]sradipine binding to rat brain; type: tissue-based; summary of the method: as §3
# [7] = species: Rattus norvegicus; assay: Effect on [3H]sradipine binding to rat brain.; type: tissue-based; summary of the method: as §3
# [8] = Concentration displacing [3H]sradipine binding to rat brain.; type: tissue-based; summary of the method: as §3
# [9] = Concentration inhibiting [3H]sradipine binding to rat brain.; type: tissue-based; summary of the method: as §3
Bmax [1],Ki [3],Ki [4],Bmax [6],Bmax [7],Ki [8],Ki [9],Compound,Bmax [2],Ki [5]
81.4 fmol/mg,5.95 nM,17.7 nM,79.1 fmol/mg,–,–,–,CO/C(O)=C1\C(C)=NC(C)=C(C(=O)OC[C@H]2CCCO2)[C@@H]1c1ccccc1[N+](=O)[O-],250 fmol/mg,11.1 nM
74.9 fmol/mg,0.6 nM,–,–,74.9 fmol/mg,0.58 nM,–,CO/C(O)=C1\C(C)=NC(C)=C(C(=O)OC[C@@H]2CCCO2)[C@H]1c1ccccc1[N+](=O)[O-],299 fmol/mg,0.96 nM
65.3 fmol/mg,13 nM,–,77.2 fmol/mg,–,–,18.1 nM,COC(=O)C1=C(C)NC(C)=C(C(=O)OC[C@@H]2CCCO2)[C@@H]1c1ccccc1[N+](=O)[O-] (stereo in doubt),261 fmol/mg,24.8 nM
84.7 fM/mg,1 nM,0.67 nM,–,79.7 fmol/mg,–,–,COC(=O)C1=C(C)NC(C)=C(C(=O)OC[C@H]2CCCO2)[C@H]1c1ccccc1[N+](=O)[O-] (stereo in doubt),269 fmol/mg,2.04 nM

# From ChEMBL document CHEMBL1128480 (J Med Chem, 1995)
